Only some compounds are listed: those with a hit (about 1.7% of all), similar ones and a draw of the others.
Dynein cargo inh: inhibitors of GR-EGFP nuclear translocation, primary screen, dynein cargo transport inhibitor project, imaging, high-content, 3617.4 mouse cells; test concentration mostly 20 µM; stimulated with dexamethasone, 1 µM; stronger effect = lower value; z-score, hits read low; actives 0.47% (n = 220,000); AID 1381, 2008;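 active = plate z-score of nuclear minus cytoplasmic receptor signal below a set negative limit, without overly bright fluorescence or cell loss, cut at about -3.5 in these data, passing the limit was not always enough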;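 also: z-score of nuclear minus cytoplasmic ring GR-EGFP intensity difference per well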
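Also added: dexamethasone, 1.0 µM final. Medium: tet-free, stripped-serum medium. Detection: fixed, Hoechst-stained cells imaged at 10x for EGFP. Read-out: nuclear-to-cytoplasmic GR-EGFP distribution per well. Times: induction 48 h, compound 1 h, agonist 30 min.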
EP2 modulator: EP2 receptor modulators, cAMP readout, primary screen, cell-based, HTRF cAMP, PGE2 stimulation; EP2-expressing cells, cAMP HTRF FRET, PGE2 co-stimulation; induction, % at 25 µM; actives 0.83% (n = 260,000); AID 940, 2007;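 active = compounds whose cAMP rise, as percent of the full-agonist control response, exceeds 60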;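 also: rat C6 glioma line stably carrying human EP2 under a CMV promoter; the protocol text gives 20 µM as final concentration; 100% = response of wells given 1 µM PGE2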
Target sequence (P43116 whole entry, looked up): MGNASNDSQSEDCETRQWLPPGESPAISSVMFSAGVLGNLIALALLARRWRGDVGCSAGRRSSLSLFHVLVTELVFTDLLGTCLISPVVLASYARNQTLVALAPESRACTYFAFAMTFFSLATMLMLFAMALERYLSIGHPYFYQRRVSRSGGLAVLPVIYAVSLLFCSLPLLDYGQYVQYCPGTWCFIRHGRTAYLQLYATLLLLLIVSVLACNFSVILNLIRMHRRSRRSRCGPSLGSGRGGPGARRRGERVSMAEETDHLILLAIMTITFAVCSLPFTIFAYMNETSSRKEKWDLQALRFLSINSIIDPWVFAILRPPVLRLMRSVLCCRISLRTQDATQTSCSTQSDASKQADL
Hsp70 act: Hsp70 transcriptional activators, primary screen, cell-based, HeLa, Hsp70 promoter luciferase, luminescence, 10 µM; activation, % at 10 µM; HeLa Hsp70 promoter luciferase reporter; scaled: vehicle 0, proteasome-inhibitor control 100%; actives 0.04% (n = 200,000);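 active = activation above the mean across all tested compounds plus 3 SD, cutoff set per campaign, cut at about 5.5% in these data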;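 also: 100% = MG132 at 30 µM as the positive control and 0% = DMSO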
PGE2 EP2 inh: human EP2 receptor antagonists, primary screen, TR-FRET cAMP, C6 glioma cells; actives 0.52% (n = 260,000); Prostaglandin E2 receptor EP2 subtype (Homo sapiens), P43116; AID 1422, 2008; inhibition, % at 25 µM; C6 glioma cells expressing human EP2; cells stimulated with saturating PGE2;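 active = percent inhibition above 40 after rounding to a whole number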;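 also: rat C6 glioma host cells with rolipram phosphodiesterase inhibitor present; the protocol text gives 20 µM as final concentration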
EP2 cAMP induct: cAMP induction in EP2, EP4, beta2-AR and parental cells, confirmation, counter-screen for EP2 modulator project, cell-based, five parallel assays, C6 glioma, HEK293 | shares compounds with EP2 modulator | cAMP HTRF induction; plus low (about EC15) PGE2 agonist | calls only at 20 µM (by protocol) | actives 47% (n = 1,300) | AID 1080, 2008;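 active = cAMP induction above 50% in the main assay while under 30% in all four parallel counter assays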;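 also: rat C6 glioma cells stably expressing human EP2 receptor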
* hit, by the source's call; ! = not active in a repeat.

`Cc1cc(C)n(CCOc2ccc(Cl)cc2Cl)n1` gave Dynein cargo inh 1.61, EP2 modulator 73.3*, Hsp70 act -0.3, PGE2 EP2 inh 5.0 and EP2 cAMP induct active.
For N#Cc1c(-c2cccs2)nc(SCc2ccc(Cl)cc2)[nH]c1=O the results were Dynein cargo inh -0.0178, EP2 modulator 75.1*, Hsp70 act 0.0, PGE2 EP2 inh 19.1 and EP2 cAMP induct inactive.
`CC1CCCCC1NC(=O)COn1nnc2ccc(Cl)cc21` (configuration not stated) gave Dynein cargo inh 0.76, EP2 modulator -6.3, Hsp70 act -0.1 and PGE2 EP2 inh 17.1.
`Cc1ccc(N(CC(=O)N/N=C/c2ccc(OC3CSC3)cc2)S(=O)(=O)c2ccccc2)cc1` gave Dynein cargo inh -0.899, EP2 modulator 75.8*, Hsp70 act 0.1, PGE2 EP2 inh 15.0 and EP2 cAMP induct active.
CCCCOc1ccccc1Cn1c(=O)oc2ccc(C)cc21 was read as Dynein cargo inh 0.319, EP2 modulator 79.4*, Hsp70 act 0.3, PGE2 EP2 inh 2.6 and EP2 cAMP induct active.
For O=C(c1ccc(Cl)cc1)c1oc2ccccc2c1CS(=O)(=O)c1ccccc1 the results were Dynein cargo inh 0.65, EP2 modulator 79.7*, Hsp70 act -0.4, PGE2 EP2 inh 2.8 and EP2 cAMP induct active.
CCOC(=O)C(CC)n1cnc2sc(-c3ccccc3)cc2c1=O (configuration not stated) was read as EP2 modulator -42.4 and PGE2 EP2 inh 7.0.
For Cc1ccc2nc(SCC(=O)NCc3ccco3)c(C#N)cc2c1 the results were Dynein cargo inh -0.902, EP2 modulator 12.2, Hsp70 act 0.0 and PGE2 EP2 inh 15.5.
`CC1=C[N+](=O)c2ccccc2[N+]1=O` gave EP2 modulator 106.9*, PGE2 EP2 inh 9.9 and EP2 cAMP induct inactive.
COc1ccccc1Oc1nc(-c2ccccc2)cc(C)c1S(C)(=O)=O was read as Dynein cargo inh 0.51, EP2 modulator 36.5, Hsp70 act -0.1 and PGE2 EP2 inh 5.6.
`O=C(N1CCC[C@@H](Cn2nc(-c3cccs3)ccc2=O)C1)C1(c2ccccc2)CC1` gave EP2 modulator -13.8 and PGE2 EP2 inh 12.5.
CCn1nc(C)c(NC(=O)Cn2ncc3cccn3c2=O)c1C was read as EP2 modulator -20.0 and PGE2 EP2 inh 0.1.
COc1ccc(OC(=O)c2cccc([N+](=O)[O-])c2)c(C(=O)/C=C/c2cccs2)c1 was read as Dynein cargo inh -0.697, EP2 modulator 76.7*, Hsp70 act 0.2, PGE2 EP2 inh 10.9 and EP2 cAMP induct inactive.
Screening O=C(O)c1nn(CC(=O)N(C2CCCCC2)C2CCCCC2)c(=O)c2ccccc12 returned Dynein cargo inh -0.96, EP2 modulator 83.4*, Hsp70 act -0.1, PGE2 EP2 inh 4.3 and EP2 cAMP induct active.
For COc1ccc(N=C2S/C(=C\c3ccc(OCC(=O)O)cc3)C(=O)N2CCc2c[nH]c3ccccc23)cc1 the results were Dynein cargo inh 1.17, EP2 modulator 22.5, Hsp70 act -0.2 and PGE2 EP2 inh -0.8.
`O=C(CSc1nnc(COc2ccccc2)n1-c1ccccc1)c1ccccc1` gave Dynein cargo inh 0.354, EP2 modulator 50.5, Hsp70 act -0.1, PGE2 EP2 inh 10.1 and EP2 cAMP induct inactive.
`Cc1ccc(S(=O)(=O)Oc2ccccc2/C=N/O)cc1` gave Dynein cargo inh -0.0518, EP2 modulator 2.8, Hsp70 act -0.1 and PGE2 EP2 inh 7.2.
Screening O=C(Nc1cccc2ccccc12)c1ccc(Br)o1 returned Dynein cargo inh -0.609, EP2 modulator -8.4 and Hsp70 act 0.2.
Nc1nc(SCc2ccccc2)[nH]c(=O)c1-c1ccccc1 was read as Dynein cargo inh -0.428, EP2 modulator 10.0, Hsp70 act 0.0 and PGE2 EP2 inh 13.0.
Screening Cc1cccc(OC(=O)c2sc(Cl)nc2C)c1 returned Dynein cargo inh -0.923, EP2 modulator 67.7*, Hsp70 act -0.2, PGE2 EP2 inh 13.3 and EP2 cAMP induct inactive.
C=C(C)Cn1c(C)cc(C)c(S(=O)(=O)c2cccc(C)c2)c1=O was read as Dynein cargo inh -0.401, EP2 modulator 90.0*, Hsp70 act -0.5, PGE2 EP2 inh 5.6 and EP2 cAMP induct active.
CCc1ccc2[nH]c(=O)c(CN(CCCO)C(=O)Nc3ccccc3)cc2c1 was read as EP2 modulator -29.8 and PGE2 EP2 inh 5.5.
`Cc1cc(SCC(=O)NCCC2=CCCCC2)nc2ccccc12` gave Dynein cargo inh 0.331, EP2 modulator 70.4*, Hsp70 act -0.1, PGE2 EP2 inh 5.4 and EP2 cAMP induct inactive.
CCOC(=O)c1c(-c2ccccc2)csc1NC(=O)/C(C#N)=C/c1ccc(OC)c(OC)c1 was read as Dynein cargo inh 4.26, EP2 modulator 33.0, Hsp70 act -0.3 and PGE2 EP2 inh 13.1.
CCOC(=O)c1c(NC(=O)Cc2cccs2)sc(C)c1C was read as Dynein cargo inh 0.287, EP2 modulator 62.2*, Hsp70 act -0.3, PGE2 EP2 inh 10.9 and EP2 cAMP induct inactive.
For Cc1ccc(CN(Cc2cc3cc(C)c(C)cc3[nH]c2=O)C(=O)c2ccncc2)cc1 the results were EP2 modulator -29.9 and PGE2 EP2 inh 15.1.
For O=C(NCc1ccncc1)C(=O)Nc1cc(Cl)cc(Cl)c1 the results were EP2 modulator -62.7 and PGE2 EP2 inh 10.7.
Screening CCN(CC)C(=O)Cn1cc(SCC(=O)NCc2ccco2)c2ccccc21 returned Dynein cargo inh -0.219, EP2 modulator -2.9, Hsp70 act -0.2 and PGE2 EP2 inh 4.5.
`CCCCCCCN(C(=O)CCl)c1cccc(C)c1` gave Dynein cargo inh -3.02, EP2 modulator 43.5, Hsp70 act -0.5 and PGE2 EP2 inh 7.5.
Screening Cc1ccc(-n2c(SCC(N)=O)nc3c(c2=O)C2(CCCC2)Cc2ccccc2-3)cc1 returned Dynein cargo inh 0.00857, EP2 modulator 71.5*, Hsp70 act 0.0, PGE2 EP2 inh 13.1 and EP2 cAMP induct inactive.
For O=c1sc2ccccc2n1CCc1ccccc1 the results were EP2 modulator 12.6 and PGE2 EP2 inh 5.7.
`COc1ccccc1CCCNC(=O)c1sc(N2CCOCC2)nc1C` gave EP2 modulator -110.0 and PGE2 EP2 inh 4.1.
`CCc1ccc(C2=Nn3c(nnc3-c3cccs3)SC2)cc1` gave Dynein cargo inh -1.69, EP2 modulator 88.6*, Hsp70 act -0.2, PGE2 EP2 inh 15.4 and EP2 cAMP induct active.
